Data on 14 compounds can be found in ChEMBL document CHEMBL1147804, “3,4-Fused cyclohexyl sulfones as gamma-secretase inhibitors” (Bioorg Med Chem Lett, 2006).

A short description of data set [1]: Half life in rat. It is filed as ADME, organism-based. The conditions noted are these: in vivo.
Data set [2] can be described thus: Bioavailability in rat. It is filed as ADME, organism-based. The note with it: in vivo.
The nature of data set [3]: Stability assessed as liver microsomal turnover in rat at 1 uM. Type of data set: ADME, Microsome. The note with it: liver microsomes, read-out: Stability. The procedure, abridged:
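Compound at 1 μM was incubated with rat liver microsomal protein (5 mg/mL) plus NADPH at 37 °C for 20 min. Percentage of parent remaining was quantified by LC–MS.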

A further data set has as its target Gamma-secretase. Put plainly: Inhibition of gamma secretase. Type of data set: protein-complex assay, Homo sapiens.
The nature of data set [4]: Brain to plasma ratio for reduction of DEA-extractable brain beta amyloid in orally dosed APP-YAC mouse after 4 hrs. The note with it: po. Type of data set: ADME, organism-based.
For data set [5], the system named is Mus musculus. Put plainly: Plasma concentration for reduction of DEA-extractable brain beta amyloid in orally dosed APP-YAC mouse after 4 hrs relative to control. It is filed as ADME, organism-based. In short, it runs like this:
(§1)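 APP-YAC transgenic mice were dosed orally with a dose-response titration, with vehicle and a positive-control γ-secretase inhibitor as references. At 4 h post-dose, DEA-extractable brain Aβ was measured alongside plasma and brain drug levels. EC50 is the plasma or brain concentration giving a 50% cut in brain Aβ. ED50 is the oral dose reaching those levels.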

The test system of data set [6] is Mus musculus. Put plainly: Reduction of DEA-extractable brain beta amyloid in orally dosed APP-YAC mouse after 4 hrs. The note with it: po. Type of data set: ADME, organism-based. In short, it runs like this: as §1
Data set [7] relates to Mus musculus. Put plainly: Brain concentration for reduction of DEA-extractable brain beta amyloid in orally dosed APP-YAC mouse after 4 hrs relative to control. It is filed as ADME, organism-based. In short, it runs like this:
as §1

Consider `CS(=O)(=O)NCC1CCCC(c2cc(F)ccc2F)(S(=O)(=O)c2ccc(Cl)cc2)C1` (stereo not drawn), for which, in data set [1], the half-life (as a rule, the time in which the quantity being followed falls by half) was 1.1 h. Further, the bioavailability (usually the share of a dose that reaches the circulation, judged against a reference dose that is usually intravenous) in data set [2] is 31%.
For `CCN1C[C@@H]2C[C@](c3cc(F)ccc3F)(S(=O)(=O)c3ccc(Cl)cc3)CC[C@@H]2NS1(=O)=O` (racemic), the metabolised at 1 µM in data set [3] worked out at 46%. The IC50 (as a rule, the concentration that inhibits the measured activity by half) at Gamma-secretase came out at 400 pM.
With `CC(C)N1C[C@@H]2C[C@](c3cc(F)ccc3F)(S(=O)(=O)c3ccc(Cl)cc3)CC[C@@H]2NS1(=O)=O` (racemic), on Gamma-secretase, the IC50 turned out to be 410 pM.
Consider `CC(C)(C)N1C[C@@H]2C[C@](c3cc(F)ccc3F)(S(=O)(=O)c3ccc(Cl)cc3)CC[C@@H]2NS1(=O)=O` (racemic), for which, in data set [3], the metabolised at 1 µM amounted to 15%. On Gamma-secretase, this compound had an IC50 of 1390 pM.
Turning to `O=S1(=O)NC[C@@H]2C[C@](c3cc(F)ccc3F)(S(=O)(=O)c3ccc(Cl)cc3)CC[C@@H]2N1C1CC1` (racemic), in data set [4], the Kp (usually tissue or fluid exposure divided by exposure in the circulation) at 4 h was determined as 0.16. For the same compound, the IC50 against Gamma-secretase came to 40 pM. The values for the EC50 with Mus musculus [5] and with Mus musculus [7] were 104000 pM and 20000 pM, respectively. Besides, the ED50 (usually the dose that gives a 50% effect, or the effect in half of the subjects) in the data set with Mus musculus [6] amounted to 11.4 mg/kg.
As to `O=S1(=O)NC[C@@H]2C[C@](c3cc(F)ccc3F)(S(=O)(=O)c3ccc(Cl)cc3)CC[C@@H]2N1` (racemic), in data set [3], the metabolised at 1 µM came out at 9%. At Gamma-secretase, the IC50 was found to be 6180 pM.
Consider `O=S1(=O)N[C@H]2CC[C@@](c3cc(F)ccc3F)(S(=O)(=O)c3ccc(Cl)cc3)C[C@H]2CN1C1CC1` (racemic), for which, in data set [3], the metabolised at 1 µM worked out at 14%. This compound also came in with an IC50 on Gamma-secretase of 190 pM.
On to `CCCN1C[C@@H]2C[C@](c3cc(F)ccc3F)(S(=O)(=O)c3ccc(Cl)cc3)CC[C@@H]2NS1(=O)=O` (racemic), for which, in data set [3], the metabolised at 1 µM is 63%. In addition, the IC50 against Gamma-secretase was found to be 1170 pM.
The matching figures for `O=S1(=O)N[C@H]2CC[C@@](c3cc(F)ccc3F)(S(=O)(=O)c3ccc(Cl)cc3)C[C@H]2CN1C1CCC1` (racemic): 68% and 260 pM.
The matching figures for `CN1C[C@@H]2C[C@](c3cc(F)ccc3F)(S(=O)(=O)c3ccc(Cl)cc3)CC[C@@H]2NS1(=O)=O` (racemic): 17% and 900 pM.
Turning to `CCC1C[C@@H]2C[C@](c3cc(F)ccc3F)(S(=O)(=O)c3ccc(Cl)cc3)CC[C@@H]2CS1(=O)=O` (single isomer, unassigned), the Kp at 4 h in data set [4] was found to be 0.41. Besides, the metabolised at 1 µM in data set [3] was 15%. For the same compound, at Gamma-secretase, it took 760 pM to reach half-maximal inhibition (IC50). Further, the EC50 (as a rule, the midpoint of the concentration-response curve) in the data set on Mus musculus [5] was found to be 761000 pM; in the data set with Mus musculus [7], 327000 pM. Also, the ED50 with Mus musculus [6] was 3.9 mg/kg.
As for `CCC1C[C@@H]2C[C@](c3cc(F)ccc3F)(S(=O)(=O)c3ccc(Cl)cc3)CC[C@@H]2NS1(=O)=O` (single isomer, unassigned), the Kp at 4 h in data set [4] came out at 0.18. In addition, the metabolised at 1 µM in data set [3] is 7%. At Gamma-secretase, this compound registered an IC50 of 60 pM. For the same compound, the EC50 in the data set with Mus musculus [5] is 380000 pM; in the data set on Mus musculus [7] it was 88000 pM. The ED50 with Mus musculus [6] amounted to 2.8 mg/kg.
With `CC1C[C@@H]2C[C@](c3cc(F)ccc3F)(S(=O)(=O)c3ccc(Cl)cc3)CC[C@@H]2NS1(=O)=O` (single isomer, unassigned), the metabolised at 1 µM in data set [3] came to 20%. The IC50 on Gamma-secretase is 80 pM.
Taken in the same sequence, the figures for `CCCC1C[C@@H]2C[C@](c3cc(F)ccc3F)(S(=O)(=O)c3ccc(Cl)cc3)CC[C@@H]2NS1(=O)=O` (single isomer, unassigned) were 32% and 240 pM.
